Results reported in ChEMBL document CHEMBL5532699, “Design, docking optimization, and evaluation of biotin-PEG4-1,8-naphthalimide as a potent and safe antitumor agent with dual targeting of ferroptosis and DNA” (RSC Med Chem, 2024).
pIC50: −log10 of the molar value. Active and inactive are the calls of the source. The calls are words filed in the database; no cut-off is given here.

Columns and labels:
MGC-803 [1] = assay: Induction of ferroptosis in human MGC-803 cells assessed as reduction in mitochondrial cristae at 5 uM incubated for 24 hrs by TEM analysis; assay type: functional, cell-based
Method in brief: (§1)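 Cell samples prefixed in 3% glutaraldehyde, postfixed in 1% osmium tetroxide, dehydrated through graded acetone (30–100%), embedded in Epon812, cut into 60–90 nm ultrathin sections on copper grids, stained with uranyl acetate 10–15 min and lead citrate 1–2 min at room temperature, examined by TEM.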

MGC-803 [2] = assay: Induction of DNA damage in human MGC-803 cells assessed as appearance of long DNA tails at 25 to 100 uM incubated for 24 hrs by comet assay; assay type: functional, cell-based; settings: dose 25-100 µM
Method in brief: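 MGC-803 cells exposed 25, 50 or 100 μM for 24 h, mixed 1:8 with low-melt agarose on comet slides, held 1 day at 4°C in dark, lysed 2 h at 4°C. Alkaline unwinding (1 mM EDTA, 300 mM NaOH, pH >13) 45 min at 4°C; electrophoresis in 1 mM EDTA/200 mM NaOH at 25 V, 30 min. Washed in Tris-HCl pH 7.5, PI-stained, imaged by fluorescence microscopy.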

MGC-803 [3] = assay: Induction of cell cycle arrest in human MGC-803 cells assessed as accumulation of cells at S phase at 50 uM incubated for 24 hrs by PI staining based flow cytometry (Rvb=28.00%); assay type: functional
MGC-803 [4] = assay: Effect on FACL4 protein expression in human MGC-803 cells at 25 to 50 uM incubated for 24 hrs by Western blot analysis; assay type: functional, cell-based; settings: dose 25-50 µM
Method in brief: (§2)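 MGC-803 cells treated 25 or 50 μM for 24 h, lysed in ice-cold 1% SDS/Tris-HCl pH 7.5 buffer with EDTA, NaCl and protease inhibitors, spun 12,000g 18 min. Protein quantified by BCA; 40–50 μg resolved on 10% SDS-PAGE, transferred to PVDF, milk-blocked 2 h, primary antibody overnight, HRP secondary 1 h at RT. ECL detection with densitometry.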

[5] = Toxicity in nude mouse xenografted with human MGC-803 cells assessed as effect on animal behavior at 24 to 48 mg/kg, ip administered once every two days for 21 days; assay type: organism-based; settings: in vivo, 504 h, dose 24-48 mg/kg, time 21 day
Method in brief: (§3)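 1×10^6 tumor cells injected s.c. into the right flank of nude mice. At mean tumor volume 60–80 mm³, animals randomized to vehicle or treatment groups (n = 6). Compound in 5% v/v DMSO/saline given i.p. every 2 days. Tumor size and weight recorded; volume = lw²/2 from length and width. Body weight tracked as the systemic toxicity index.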

HCT-116 = assay: Antiproliferative activity against human HCT-116 cells incubated for 48 hrs by MTT assay; assay type: functional, cell-based; settings: HCT-116, 48 h
Method in brief: (§4)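 Monolayer cells in DMEM with 10% FBS, penicillin and streptomycin, 37°C, 5% CO2. Exponentially growing cells were seeded in 96-well plates and exposed to compound for 48 h. MTT was then added for 4 h at 37°C. Medium was removed, formazan dissolved in DMSO, and OD read at 490 nm. Each plate had five replicate wells, and assays were repeated three times per line.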

MGC-803 [6] = assay: Induction of ferroptosis in human MGC-803 cells assessed as increase in mitochondrial membrane density at 5 uM incubated for 24 hrs by TEM analysis; assay type: functional, cell-based; method in brief: as §1
[7] = Toxicity in nude mouse xenografted with human MGC-803 cells assessed as pathological changes in lungs at 12 to 48 mg/kg, ip administered once every two days for 21 days by H and E staining based analysis; assay type: organism-based; settings: in vivo, 504 h, dose 12-48 mg/kg, time 21 day
Method in brief: (§5)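 Nude mice carrying s.c. xenografts (1×10^6 cells, right flank) randomized at 60–80 mm³ (n = 6), dosed i.p. every 2 days in 5% v/v DMSO/saline. Major organs examined by H&E staining at 200× magnification.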

[8] = Metabolic stability in male CD-1 mouse liver microsomes assessed as half life at 2 uM incubated for 60 min in the presence of NADPH by LC-MS/MS analysis; assay type: ADME, Microsome
Method in brief: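 Male CD-1 mouse liver microsomes at 0.5 mg/mL final in 100 mM phosphate buffer, pH 7.4. Mixture was preincubated with 1 mM NADPH (PBS only for the negative control) for 10 min at 37°C. Reaction was started with test compound at 2 µM final. Aliquots were taken at 0.5, 15, 30, 45 and 60 min into cold methanol with internal standard, centrifuged, and the supernatant analysed by LC-MS/MS.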

MGC-803 [9] = assay: Induction of apoptosis in human MGC-803 cells; assay type: functional, cell-based
MGC-803 [10] = assay: Induction of DNA damage in human MGC-803 cells assessed as increase in phosphorylated H2AX protein level at Ser139 residue at 25 to 50 uM incubated for 24 hrs by Western blot analysis; assay type: functional, cell-based; settings: dose 25-50 µM; method in brief: as §2
MGC-803 [11] = assay: Inhibition of DNA synthesis in human MGC-803 cells at 25 to 50 uM incubated for 24 hrs by EdU staining based fluorescence microscopic analysis; assay type: functional, cell-based; settings: dose 25-50 µM
[12] = Toxicity in nude mouse xenografted with human U-251 cells assessed as pathological changes in spleen at 24 to 48 mg/kg, ip administered once every two days for 21 days by H and E staining based analysis; assay type: organism-based; settings: in vivo, 504 h, dose 24-48 mg/kg, time 21 day; method in brief: as §5
[13] = tested on: calf thymus DNA (Bos taurus); assay: Competitive binding affinity to calf thymus DNA in presence of propidium iodide by fluorescence intercalator displacement assay
[14] = Toxicity in nude mouse xenografted with human MGC-803 cells assessed as pathological changes in heart at 12 to 48 mg/kg, ip administered once every two days for 21 days by H and E staining based analysis; assay type: organism-based; settings: in vivo, 504 h, dose 12-48 mg/kg, time 21 day; method in brief: as §5
[15] = Toxicity in nude mouse xenografted with human MGC-803 cells assessed as reduction in body weight at 24 to 48 mg/kg, ip administered once every two days for 21 days; assay type: organism-based; settings: in vivo, 504 h, dose 24-48 mg/kg, time 21 day; method in brief: as §3
MGC-803 [16] = assay: Induction of ferroptosis in human MGC-803 cells assessed as increase in intracellular lipid peroxide and ROS level by measuring increase in green fluorescence intensity at 50 uM incubated for 24 hrs by BODIPY 581/591 C11 staining based confocal microscopic analysis; assay type: functional, cell-based
MGC-803 [17] = assay: Induction of cell cycle arrest at S phase in human MGC-803 cells assessed as decrease in cyclin E1 protein expression level at 25 to 50 uM incubated for 24 hrs by Western blot analysis; assay type: functional, cell-based; settings: dose 25-50 µM; method in brief: as §2
MGC-803 [18] = assay: Induction of cell cycle arrest in human MGC-803 cells assessed as accumulation of cells at G2/M phase at 100 uM incubated for 24 hrs by PI staining based flow cytometry (Rvb=12.91%); assay type: functional
[19] = Cytotoxicity against HK-2 cells incubated for 48 hrs by MTT assay; assay type: toxicity, cell-based; settings: human; method in brief: as §4
[20] = Toxicity in nude mouse xenografted with human MGC-803 cells assessed as pathological changes in liver at 12 to 48 mg/kg, ip administered once every two days for 21 days by H and E staining based analysis; assay type: organism-based; settings: in vivo, 504 h, dose 12-48 mg/kg, time 21 day; method in brief: as §5
MGC-803 [21] = assay: Induction of cell cycle arrest in human MGC-803 cells assessed as accumulation of cells at S phase at 100 uM incubated for 24 hrs by PI staining based flow cytometry (Rvb=28.00%); assay type: functional
U-251 = assay: Antitumor activity against human U-251 cells xenografted in nude mouse assessed as tumor inhibition ratio at 48 mg/kg, ip administered once every two days for 21 days relative to control; assay type: functional; settings: U-251, 504 h, time 21 day; method in brief: as §3

In the case of CN(C)CCN1C(=O)c2cccc3c(N4CCN(C(=O)CCOCCOCCOCCOCCNC(=O)CCCCC5SCC6NC(=O)NC65)CC4)ccc(c23)C1=O (stereo not drawn), the Activity (MGC-803 [1]) was “Active”, the Activity (MGC-803 [2]) was “Active” and the Activity (MGC-803 [3]) was 40.58%. The Activity (MGC-803 [4]) was “inactive”, the Activity [5] was “Non-Toxic” and the pIC50 (HCT-116) was under 4.30. The Activity (MGC-803 [6]) was “Active”, the Activity [7] was “Non-Toxic” and the half-life at 2 µM [8] was 36.6 min. For the same molecule, the Activity (MGC-803 [9]) was “inactive”, the Activity (MGC-803 [10]) was “Active” and the inhibition (MGC-803 [11]) was “Active”. The Activity [12] was “Non-Toxic”, the Activity [13] was “Active” and the Activity [14] was “Non-Toxic”. For the same molecule, the Activity [15] was “Non-Toxic”, the Activity (MGC-803 [16]) was “Active” and the Activity (MGC-803 [17]) was “Active”. For the same molecule, the Activity (MGC-803 [18]) was 18.57%, the IC50 at 48 h [19] was over 50 µM and the Activity [20] was “Non-Toxic”. It also gave an Activity (MGC-803 [21]) of 41.72% and an inhibition in vivo at 48 mg/kg (U-251) of 76.2%.
